Measured values reported in ChEMBL document CHEMBL4373710, “DNA Structural Alteration Leading to Antibacterial Properties of 6-Nitroquinoxaline Derivatives” (J Med Chem, 2019).
Converted amounts (≈) assume the structure as drawn. The source made the active and inactive calls. The calls are words filed in the database; no cut-off is given here.

Columns and labels:
[1] = system: Staphylococcus epidermidis; test: Antibacterial activity against Staphylococcus epidermidis MTCC3615 by broth microdilution assay; assay type: functional
Summary of the method: (§1)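 Broth microdilution per CLSI; 5×10^5 cfu/mL bacteria in LB broth; compounds from DMSO stocks, final DMSO under 0.6%, with DMSO control. Plates incubated at the strain's recommended growth temperature and time; growth read as OD600.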

[2] = Antibacterial activity against Arthrobacter chlorophenolicus A6MTCC3706 by broth microdilution assay; assay type: functional; settings: Pseudarthrobacter chlorophenolicus; summary of the method: as §1
[3] = system: Pseudomonas aeruginosa; test: Antibacterial activity against Pseudomonas aeruginosa MTCC1688 by broth microdilution assay; assay type: functional; summary of the method: as §1
[4] = system: HEK293; test: Cytotoxicity against HEK293 cells measured after 24 hrs by MTT assay; assay type: cell-based; settings: Homo sapiens, HEK293, 24 h
Summary of the method: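 HEK 293 cells, 4000/well, seeded overnight in DMEM + 10% FBS at 37°C in CO2; compound dose series for 24 h (final DMSO <0.5%, DMSO-only control). MTT at 1 mg/mL final for 3 h, formazan dissolved in DMSO, absorbance 595 nm; IC50 from triplicate OD data.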

[5] = system: Poly(dG-dC)oligonucleotide; test: Binding affinity to poly(dG-dC) DNA (unknown origin) assessed as appearance of induced CD by circular dichroism method; assay type: nucleic-acid assay
Summary of the method: (§2)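 Poly(dA-dT)·poly(dA-dT) or poly(dG-dC)·poly(dG-dC) held at 10 µM. Titrated with compound from 20 to 60 µM and followed by circular dichroism for change in the B-DNA band and appearance of induced CD.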

[6] = system: Poly(dA-dT)oligonucleotide; test: Binding affinity to poly(dA-dT) DNA (unknown origin) assessed as change in B-DNA structure up to 6:1 compound to DNA ratio by circular dichroism method; assay type: nucleic-acid assay; summary of the method: as §2
[7] = system: DNA; test: Binding affinity to Staphylococcus aureus DNA assessed as appearance of induced CD up to 60 uM by circular dichroism method; assay type: nucleic-acid assay
Summary of the method: (§3)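 Genomic DNA isolated from overnight cultures of each strain. Titrated with compound from 15 to 60 µM in a 10 mm quartz cuvette. CD spectra recorded from 230 to 500 nm at 100 nm/min; ellipticity followed at 320 nm.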

[8] = system: Pseudarthrobacter chlorophenolicus; test: Binding affinity to Arthrobacter chlorophenolicus DNA assessed as appearance of induced CD up to 60 uM by circular dichroism method; summary of the method: as §3
[9] = system: DNA; test: Binding affinity to Escherichia coli pBR322 DNA assessed as transition of local to global DNA at 2:1 to 3:1 compound to DNA ratio by atomic force microscopic analysis; assay type: nucleic-acid assay
Summary of the method: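 Supercoiled pBR322 plasmid treated with compound at [compound]:[DNA bp] ratios of 0.5:1, 1:1, 1.5:1, 2:1 and 3:1. Imaged by atomic force microscopy, with DNA height measured and compared against untreated plasmid.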

[10] = system: DNA; test: Inhibition of ethidium bromide binding to Staphylococcus aureus DNA assessed as Stern-Volmer quenching constant by fluorescence assay; assay type: nucleic-acid assay
Summary of the method: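 Fluorescence intercalator displacement: S. aureus genomic DNA 10 µM plus EtBr 5 µM in 10 mM NaP pH 7, 10 mM NaCl, 1% DMSO, at 25 and 37 °C; titrated with 2.5–100 µM compound. Excitation 480 nm, emission 520–700 nm, inner-filter corrected, triplicates; Stern–Volmer analysis, F0/F = 1 + Ksv[Q].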

[11] = system: DNA; test: Inhibition of ethidium bromide binding to Staphylococcus aureus DNA at 37 degC by fluorescence assay; assay type: nucleic-acid assay
Summary of the method: (§4)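 S. aureus genomic DNA (10 µM) with EtBr (5 µM) in 10 mM NaP pH 7, 10 mM NaCl and 1% DMSO, at 25 and 37 °C. Titrated with compound from 2.5 to 100 µM. Excitation 480 nm, emission scanned 520–700 nm, corrected for inner filter. Stern–Volmer analysis, triplicates. Variants: pH 6–8, or NaCl raised to 50 and 200 mM.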

[12] = system: DNA; test: Inhibition of ethidium bromide binding to Staphylococcus aureus DNA at pH 6 to 8 by fluorescence assay; assay type: nucleic-acid assay; summary of the method: as §4
[13] = system: Calf thymus DNA; test: Binding affinity to calf thymus DNA by isothermal titration calorimetric analysis; assay type: nucleic-acid assay; settings: Bos taurus
[14] = system: DNA; test: Binding affinity to Staphylococcus aureus DNA assessed as transition of local to global DNA at 1:1 to 3:1 compound to DNA ratio by atomic force microscopic analysis; assay type: nucleic-acid assay
Summary of the method: (§5)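 Isolated S. aureus genomic DNA (2.8 Mbp) treated with compound at increasing [compound]:[DNA bp] ratios, up to 3:1. Imaged by atomic force microscopy against untreated DNA.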

[15] = system: DNA; test: Binding affinity to Staphylococcus aureus DNA assessed as DNA condensation at 3:1 compound to DNA ratio by atomic force microscopic analysis; assay type: nucleic-acid assay; summary of the method: as §5
[16] = system: Staphylococcus aureus; test: Induction of DNA fragmentation in Staphylococcus aureus at 3.5 uM by EtBr staining based confocal laser scanning fluorescence microscopic analysis; assay type: functional, organism-based
[17] = system: Staphylococcus aureus; test: Induction of DNA breaks in Staphylococcus aureus at 3.5 uM by TUNEL staining based confocal laser scanning fluorescence microscopic analysis; assay type: functional, organism-based
Summary of the method: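 S. aureus treated with 3.5 µM or 0.5% DMSO; pelleted, fixed in 16% paraformaldehyde 30 min at 4°C, permeabilised with 0.2% Triton X-100 plus lysostaphin 0.05 mg/mL; TdT tailing with fluorescent nucleotides 60 min at 37°C, stopped with 2X SSC; confocal imaging with fluorescein filter.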

[18] = system: Staphylococcus aureus; test: Induction of morphological changes in Staphylococcus aureus assessed as change in microbe length at 5 uM by atomic force microscopic analysis (reference value: 1.37 +/- 0.09 micrometer); assay type: functional
[19] = system: Staphylococcus aureus; test: Induction of morphological changes in Staphylococcus aureus assessed as cell aggregation at 3.5 to 5 uM by atomic force microscopic analysis; assay type: functional, organism-based
[20] = system: Staphylococcus aureus; test: Induction of morphological changes in Staphylococcus aureus at 3.5 uM measured after 6 hrs by acridine orange dye based confocal laser scanning fluorescence microscopic analysis; assay type: functional, organism-based
Summary of the method: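 S. aureus with 3.5 µM for 6 h at 37°C; fixed in paraformaldehyde, permeabilised with 0.2% Triton X-100 and lysostaphin 0.05 mg/mL; stained with acridine orange 3 µM for 5 min at 37°C; confocal imaging at 60X.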

[21] = system: Staphylococcus aureus; test: Induction of morphological changes in Staphylococcus aureus assessed as changed population at 3.5 uM measured after 2 hrs by flow cytometric analysis (reference value: 5.71%); assay type: functional
[22] = system: Staphylococcus aureus; test: Induction of morphological changes in Staphylococcus aureus assessed as unchanged population at 3.5 uM measured after 2 hrs by flow cytometric analysis (reference value: 90.4%); assay type: functional
[23] = system: Staphylococcus aureus; test: Disruption of cell membrane in Staphylococcus aureus assessed as accumulation of propidium iodide positive cells at 3.5 uM by flow cytometric analysis (reference value: 1.7%); assay type: functional
[24] = system: Staphylococcus aureus; test: Disruption of cell membrane in Staphylococcus aureus assessed as accumulation of propidium iodide positive cells at 5 uM by flow cytometric analysis (reference value: 1.7%); assay type: functional
[25] = system: Staphylococcus aureus; test: Disruption of preformed biofilm in Staphylococcus aureus at MIC measured after 12 hrs by crystal violet staining based light microscopic analysis; assay type: functional, organism-based
Summary of the method: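 Planktonic cells washed off; 1% crystal violet 10 min, solubilised in 30% acetic acid, A550 read; wells also imaged at 20X by light microscopy.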

[26] = system: Escherichia coli; test: Disruption of membrane integrity in Escherichia coli assessed as increase in extracellular ALK level at 3.5 to 5 uM measured after 2 hrs by PLP substrate based assay

MIC [1]: 2.24 µg/mL (≈ 4.99 µM)
MIC [2]: 0.897 µg/mL (≈ 2 µM)
MIC [3]: 6.73 µg/mL (≈ 15 µM)
Activity [5]: Dose-dependent effect
Activity [6]: inactive
Activity [7]: Active
Activity [8]: Active
Activity [9]: Active
KSV [10]: 1 ×10⁴ /M
inhibition [11]: Active
inhibition [12]: Active
Ka [13]: 2.27 ×10⁴ /M
Activity [14]: Active
Activity [15]: Active
SMILES: CN(C)CCCNc1nc2cc([N+](=O)[O-])ccc2nc1NCc1ccc(C(F)(F)F)cc1
IC50 [4]: 5.66 µg/mL (≈ 12.6 µM)
Activity [16]: Active
Activity [17]: Active
Activity [18]: 2.36 um
Activity [19]: Active
Activity [20]: Active
Activity [21]: 10.2%
Activity [22]: 86.3%
Activity [23]: 7.96%
Activity [24]: 20.4%
Activity [25]: Active
Activity [26]: Active
